Experiment [1] addresses T1, DNA topoisomerase 1 (Homo sapiens) (UniProt P11387).
T1 sequence (whole entry): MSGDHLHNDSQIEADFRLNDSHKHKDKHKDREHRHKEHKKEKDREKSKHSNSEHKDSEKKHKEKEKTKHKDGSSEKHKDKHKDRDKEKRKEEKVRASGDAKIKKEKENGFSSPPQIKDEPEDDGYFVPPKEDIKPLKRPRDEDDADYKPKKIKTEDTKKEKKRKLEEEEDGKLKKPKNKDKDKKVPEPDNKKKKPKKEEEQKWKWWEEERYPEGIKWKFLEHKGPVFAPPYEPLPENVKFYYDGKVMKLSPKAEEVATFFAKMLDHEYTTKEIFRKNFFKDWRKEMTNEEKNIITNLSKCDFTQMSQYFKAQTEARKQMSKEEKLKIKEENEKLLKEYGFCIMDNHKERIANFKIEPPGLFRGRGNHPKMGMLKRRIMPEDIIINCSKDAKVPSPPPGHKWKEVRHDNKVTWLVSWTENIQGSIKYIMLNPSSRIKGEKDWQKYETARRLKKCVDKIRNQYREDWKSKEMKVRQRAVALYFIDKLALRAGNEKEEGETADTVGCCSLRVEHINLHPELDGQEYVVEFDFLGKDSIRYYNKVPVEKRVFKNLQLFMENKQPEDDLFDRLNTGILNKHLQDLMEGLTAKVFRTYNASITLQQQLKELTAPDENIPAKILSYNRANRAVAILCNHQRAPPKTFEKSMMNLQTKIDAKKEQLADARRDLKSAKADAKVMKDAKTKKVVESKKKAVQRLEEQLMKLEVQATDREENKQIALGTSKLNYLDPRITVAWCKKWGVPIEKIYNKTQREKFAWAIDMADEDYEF
The experiment is described as follows: Inhibition of human recombinant Top1 expressed in baculovirus-infected insect Sf9 cells using 3'-[32P]-end-labeled 117 bp DNA as substrate assessed as inhibition of DNA cleavage after 20 mins by PAGE analysis relative to 1 uM camptothecin. The essentials: (§1)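 About 2 nM 3′-[32P]-end-labeled 117-bp DNA (Klenow fill-in with [α32P]dGTP) incubated with recombinant Top1 and compound for 20 min at room temperature. Stopped with 0.5% SDS, run on 20% denaturing PAGE, read by phosphorimager. Cleavage bands scored visually against 1 μM camptothecin on a 0 to +++++ scale.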

Experiment [2] addresses Tyrosyl-DNA phosphodiesterase 1 (Homo sapiens, UniProt Q9NUW8). The experiment is described as follows: Inhibition of human recombinant TDP1 assessed as hydrolysis of N14Y to N14P after 15 mins by PAGE analysis.
For the next experiment, the system named is MCF7. In words: Cytotoxicity against human MCF7 cells. Type of experiment: functional. The procedure, abridged: (§2)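 NCI-60 screen (NCI-DTP): one-dose prescreen at 10 μM, then five concentrations from 100 μM to 10 nM for compounds passing the cutoff. GI50 (50% growth inhibition) interpolated from the five-dose data. Single determination.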
Another experiment has as its system SF-539. The experiment is described as follows: Cytotoxicity against human SF539 cells. Type of experiment: functional. The procedure, abridged:
as §2

For the next experiment, the system named is SN12C. In words: Cytotoxicity against human SN12C cells. It is filed as functional. The essentials:
as §2

A short description of experiment [3]: Cytotoxicity against human UACC62 cells. The settings on record: UACC-62. It is filed as functional. The essentials:
as §2

In the next experiment the test system is HOP-62. The experiment is described as follows: Cytotoxicity against human HOP62 cells. Type of experiment: functional. The essentials: as §2
Experiment [4] can be described thus: Cytotoxicity against human HCT116 cells. It is filed as functional. The settings on record: HCT-116. The procedure, abridged: as §2
In the next experiment the test system is DU-145. In words: Cytotoxicity against human DU145 cells. It is filed as functional. The essentials:
as §2

A short description of experiment [5]: Cytotoxicity against human OVCAR3 cells. The settings on record: OVCAR-3. Type of experiment: functional. The essentials:
as §2

The target in experiment [6] is T1, DNA topoisomerase 1 (Homo sapiens). The experiment is described as follows: Inhibition of human recombinant Top1 expressed in baculovirus-infected insect Sf9 cells using 3'-[32P]-end-labeled 117 bp DNA as substrate assessed as inhibition of DNA cleavage after 20 mins by PAGE analysis. The procedure, abridged: as §1

The inhibition is the drop in the measured response relative to a control, in per cent. What is called IC50 is the midpoint of a concentration-inhibition curve. The term GI50 denotes the concentration at which growth is held to half of that of the control. The low end stands for greater sensitivity of the cells, the high end for lower sensitivity of the cells.

The source made the active and inactive calls. Some results are limits rather than exact numbers.

Tyrosyl-DNA phosphodiesterase 1, sequence (Q9NUW8 whole entry): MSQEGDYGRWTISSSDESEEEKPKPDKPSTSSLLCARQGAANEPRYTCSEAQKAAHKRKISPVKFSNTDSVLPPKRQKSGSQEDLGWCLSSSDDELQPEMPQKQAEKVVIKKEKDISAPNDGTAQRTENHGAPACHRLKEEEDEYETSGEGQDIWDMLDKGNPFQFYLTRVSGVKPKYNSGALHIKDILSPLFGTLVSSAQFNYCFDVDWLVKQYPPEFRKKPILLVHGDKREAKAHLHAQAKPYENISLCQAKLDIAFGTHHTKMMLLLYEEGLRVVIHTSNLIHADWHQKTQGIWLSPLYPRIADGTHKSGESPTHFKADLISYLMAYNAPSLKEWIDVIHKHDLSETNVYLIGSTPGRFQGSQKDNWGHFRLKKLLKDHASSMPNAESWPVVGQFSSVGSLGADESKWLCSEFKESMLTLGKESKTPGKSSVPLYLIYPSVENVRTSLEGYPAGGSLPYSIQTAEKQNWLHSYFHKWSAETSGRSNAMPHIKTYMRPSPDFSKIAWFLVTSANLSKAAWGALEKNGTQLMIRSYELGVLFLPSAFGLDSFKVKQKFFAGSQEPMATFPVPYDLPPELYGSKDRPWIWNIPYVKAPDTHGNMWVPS

Consider `O=C1c2cccc(O)c2-c2c1c1ccc([N+](=O)[O-])cc1c(=O)n2CCCn1ccnc1`, for which the inhibition in experiment [1] is 75%. Also, the IC50 in experiment [2] is greater than 111000 nM.
Turning to `NCCCn1c2c(c3ccc([N+](=O)[O-])cc3c1=O)C(=O)c1c(O)cccc1-2`, the GI50 is 250 nM in the experiment with MCF7; 1700 nM in the experiment on SF-539; 3400 nM with SN12C; 2500 nM in [3]; 1900 nM in the experiment on HOP-62; 470 nM in experiment [4]. For the same compound, the figures for the GI50 (in the experiment on DU-145; in [5]) were 1200 nM and 2900 nM, respectively. Moreover, the inhibition in experiment [1] came to 75%.
`O=C1c2cc(O)ccc2-c2c1c1ccc([N+](=O)[O-])cc1c(=O)n2CCCn1ccnc1`: the GI50 (in the experiment with MCF7; with SF-539; in the experiment with SN12C; in [3]; with HOP-62; in experiment [4]) was less than 10 nM each time. Also, the GI50 with DU-145 was less than 10 nM; in [5] it was 19 nM. For the same compound, the inhibition in [1] amounted to 75%. Also, in experiment [2], the IC50 was greater than 111000 nM.
Turning to `COc1cc2c(cc1O)C(=O)c1c-2n(CCCn2ccnc2)c(=O)c2cc([N+](=O)[O-])ccc12`, the GI50 (with MCF7; with SF-539; with SN12C; in [3]; in the experiment on HOP-62; in experiment [4]) was less than 10 nM in each case. Moreover, the concentration for 50% growth inhibition (GI50) (with DU-145; in experiment [5]) was less than 10 nM each time. In addition, the inhibition is 20% in experiment [1] and “Dose-dependent effect” in experiment [2]. In addition, the IC50 in [2] was greater than 111000 nM.
With `COc1cc2c(cc1O)-c1c(c3ccc([N+](=O)[O-])cc3c(=O)n1CCCn1ccnc1)C2=O`, the GI50 in the experiment with MCF7 was determined as 20 nM; in the experiment on SF-539 it was 49 nM; in the experiment with SN12C, 51 nM; in the experiment on HOP-62, 85 nM; in experiment [4], 71 nM; in the experiment on DU-145, 51 nM. The compound further gave a GI50 in experiment [5] of 320 nM. For the same compound, the inhibition in [1] stood at 50%.
For the compound `O=C1c2c(O)cccc2-c2c1c1ccc([N+](=O)[O-])cc1c(=O)n2CCCn1ccnc1`, the GI50 worked out at 56 nM in the experiment on MCF7; 150 nM in the experiment with SF-539; 170 nM in the experiment on SN12C; 180 nM in [3]; 81 nM in the experiment on HOP-62; 130 nM in experiment [4]. Also, the GI50 with DU-145 amounted to 130 nM; in [5], 230 nM. Besides, the inhibition in experiment [1] is 75%; in experiment [6] it was “Dose-dependent effect”. For the same compound, the IC50 in experiment [2] was greater than 111000 nM.
In the case of `O=C1c2ccc(O)cc2-c2c1c1ccc([N+](=O)[O-])cc1c(=O)n2CCCN1CCOCC1`, the GI50 in the experiment on MCF7 was less than 10 nM; with SF-539, 21 nM; in the experiment on SN12C, 36 nM; in [3], 20 nM; in the experiment on HOP-62 it was 25 nM; in experiment [4], 26 nM. The GI50 is 34 nM in the experiment on DU-145 and 41 nM in experiment [5]. In [1], the inhibition entry is “Active”. The IC50 in [2] is greater than 111000 nM. Also, the inhibition entry in experiment [6] is “Dose-dependent effect”.
`O=C1c2ccccc2-c2c1c1ccccc1c(=O)n2CCCNCCCNCCCn1c2c(c3ccccc3c1=O)C(=O)c1ccccc1-2`: the inhibition result in experiment [2] was “Dose-dependent effect”.
Consider `COc1cc2c(cc1O)C(=O)c1c-2n(CCCN2CCOCC2)c(=O)c2cc(OC)c(OC)cc12`, for which, in experiment [2], the IC50 was greater than 111000 nM.
For the compound `COc1cc2c(cc1O)-c1c(c3ccc([N+](=O)[O-])cc3c(=O)n1CCCN)C2=O`, the GI50 in the experiment on MCF7 was 170 nM; with SF-539 it was 660 nM; with SN12C it was 450 nM; in [3] it was 950 nM; with HOP-62, 470 nM; in experiment [4] it was 150 nM. For the same compound, the results for the GI50 (in the experiment with DU-145; in experiment [5]) were 430 nM and 1700 nM, respectively. Further, the inhibition in experiment [1] is 50%; in experiment [2], “Dose-dependent effect”.
Consider `COc1cc2c(cc1O)C(=O)c1c-2n(CCCn2ccnc2)c(=O)c2cc(OC)c(OC)cc12`, for which the IC50 in [2] is greater than 111000 nM.
On to `COc1cc2c(cc1O)-c1c(c3ccc([N+](=O)[O-])cc3c(=O)n1CCCN1CCOCC1)C2=O`, for which the GI50 in the experiment on MCF7 worked out at 35 nM; in the experiment with SF-539, 130 nM; in the experiment with SN12C, 63 nM; in experiment [3] it was 39 nM; in the experiment with HOP-62 it was 79 nM; in the experiment on DU-145, 110 nM. This compound returned a GI50 in [5] of 720 nM. Also, in [1], the inhibition was found to be 50%. The IC50 in [2] was greater than 111000 nM.
Consider `O=C1c2cccc(O)c2-c2c1c1ccc([N+](=O)[O-])cc1c(=O)n2CCCN1CCOCC1`, for which, in experiment [1], the inhibition was 50%. Further, the IC50 in experiment [2] is greater than 111000 nM.
`COc1cc2c(cc1O)C(=O)c1c-2n(CCCN)c(=O)c2cc([N+](=O)[O-])ccc12`: the GI50 (with MCF7; in the experiment on SF-539; in the experiment on SN12C; in experiment [3]; with HOP-62; in [4]) was less than 10 nM each time. Moreover, the figures for the GI50 (in the experiment on DU-145; in experiment [5]) were less than 10 nM and 27 nM, respectively. Moreover, the inhibition was 50% in [1] and “Dose-dependent effect” in experiment [2].
As for `NCCCn1c2c(c3ccc([N+](=O)[O-])cc3c1=O)C(=O)c1cccc(O)c1-2`, in experiment [1], the inhibition worked out at 50%.
In the case of `NCCCn1c2c(c3ccc([N+](=O)[O-])cc3c1=O)C(=O)c1ccc(O)cc1-2`, the GI50 in the experiment with MCF7 amounted to 120 nM; with SF-539 it was 210 nM; in experiment [4] it was 220 nM; with DU-145 it was 350 nM; in experiment [5] it was 270 nM. Further, the inhibition in [1] was 75%.
Turning to `O=C1c2c(O)cccc2-c2c1c1ccc([N+](=O)[O-])cc1c(=O)n2CCCN1CCOCC1`, the GI50 was 64 nM in the experiment with MCF7; 200 nM in the experiment with SF-539; 390 nM in [3]; 12000 nM in the experiment with HOP-62; 550 nM in experiment [4]; 29000 nM in experiment [5]. Also, the inhibition in experiment [1] was 50%; in experiment [6], “Dose-dependent effect”. Besides, in [2], the IC50 was greater than 111000 nM.
As to `COc1cc2c(cc1O)-c1c(c3cc(OC)c(OC)cc3c(=O)n1CCCn1ccnc1)C2=O`, in [2], the IC50 is greater than 111000 nM.
On to `NCCCn1c2c(c3ccc([N+](=O)[O-])cc3c1=O)C(=O)c1cc(O)ccc1-2`, for which the GI50 in the experiment with MCF7 stood at 26 nM; in the experiment with SF-539 it was 30 nM; in the experiment on SN12C, 46 nM; in experiment [3], 41 nM; with HOP-62, 56 nM; in [4], 78 nM. The results for the GI50 (with DU-145; in experiment [5]) were 52 nM and 220 nM, respectively. Besides, the inhibition result in experiment [1] was “Active”.
For the compound `COc1cc2c(cc1O)C(=O)c1c-2n(CCCN2CCOCC2)c(=O)c2cc([N+](=O)[O-])ccc12`, the GI50 (in the experiment on MCF7; with SF-539; in the experiment on SN12C; in experiment [3]; with HOP-62; in [4]) was less than 10 nM throughout. Moreover, the GI50 in the experiment with DU-145 is less than 10 nM. Further, the inhibition in [1] was 50%; in experiment [2], “Dose-dependent effect”. The IC50 in [2] was greater than 111000 nM.
For `O=C1c2ccc(O)cc2-c2c1c1ccc([N+](=O)[O-])cc1c(=O)n2CCCn1ccnc1`, the GI50 (in the experiment with MCF7; with SF-539; in the experiment on SN12C; in experiment [3]; in [4]; with DU-145) was less than 10 nM in each case. This compound also returned a GI50 in experiment [5] of 23 nM. Further, the figures for the inhibition in [1] and in [6] were 75% and “Dose-dependent effect”, respectively. For the same compound, the IC50 in [2] was greater than 111000 nM.
Turning to `O=C1c2cc(O)ccc2-c2c1c1ccc([N+](=O)[O-])cc1c(=O)n2CCCN1CCOCC1`, the GI50 (with MCF7; in the experiment on SF-539; in the experiment with SN12C; in experiment [3]; in the experiment on HOP-62; in experiment [4]) was less than 10 nM each time. The GI50 (in the experiment with DU-145; in experiment [5]) was less than 10 nM throughout. The inhibition entry in experiment [1] is “Active”. Also, the IC50 in experiment [2] was greater than 111000 nM.
